Activity calls are given as the source filed them. The rule behind the calls is not given here.
Experiments:
Mus musculus [1] = test: Analgesic activity in mouse at 10 mg/kg, ip after 2 hrs by hot plate assay; assay type: functional; conditions: route intraperitoneal
How it was run: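 Mice dropped into a glass cylinder on an aluminum plate held at 57 °C. Timed from foot contact to first hind-foot flick, with a 10-s limit. Observed 0.5 and 2 h after treatment. Value is % of mice failing to react within the limit. At least ten mice per dose.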

Rattus norvegicus [2] = test: Analgesic activity in rat assessed as median foot shock required to elicit flinch-jump at 17.8 mg/kg, po after 2 hrs; assay type: functional
Rattus norvegicus [3] = species: Rattus norvegicus; test: Induction of tolerance development in rat assessed as median foot shock required to elicit flinch-jump; assay type: functional, organism-based
Canis familiaris = test: Analgesic activity in dog assessed as rippling of skin at 1.62 mg/kg, sc after 2 hrs by radiant heat assay; assay type: functional, Canis lupus familiaris; conditions: route subcutaneous
How it was run: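 Dogs held in a harness with a shaved mid-back patch placed under a concealed radiant heat source. Endpoint is the latency from heat onset to skin "rippling". Baseline latency measured in each dog, then retested at 0.5 and 2 h after dosing. Result expressed as % of control.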

Mus musculus [4] = test: Analgesic activity in mouse assessed as tail-flick latency period at 10 mg/kg, ip after 2 hrs by tail flick test; assay type: functional; conditions: route intraperitoneal

What does the source list for `CN1CC[C@]23c4c5ccc(O)c4O[C@H]2[C@@H](O)C=C[C@H]3[C@H]1C5` [MORPHINE]?
Activity (Mus musculus [1]): 70%; Activity (Rattus norvegicus [2]): 1.2%; Activity (Rattus norvegicus [3]): Active; Activity (Canis familiaris): 155%; Activity (Mus musculus [4]): 80%
